# Where “and” joins values, the source holds several entries; their conditions need not be identical. Equal values may be shown once. Calls of active or inactive are those of the source.
# Experiments:
# Colon 26 [1] = experiment: Percent in life span when compound administered at 6.2 mg/kg against Colon 26 cells in balb/C mice; format: functional, organism-based; design: dose 6.2 mg/kg; conditions: Mus musculus
# How it was run: (§1)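 Colon 26 in Balb/C mice. Test agents given ip on days 1, 5 and 9 relative to tumor inoculation; mice observed 30 days. Median % increase in life span at optimal dose, with % survivors noted; ILS ≥25% over controls required for activity; ILS or body weight reduced ≥15% versus controls rated toxic.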
# P388 [2] = experiment: Percent increase in life span when compound administered at 25.5 mg/kg against P388 leukemia cells in BDF1 mice; format: functional, organism-based; design: dose 25.5 mg/kg; conditions: Mus musculus
# How it was run: (§2)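 BDF1 mice bearing P388, L1210 or cisplatin-resistant L1210 leukemia; ip dosing on days 1, 5 and 9 relative to tumor inoculation, 30-day observation. Median % ILS over controls at optimal dose plus % survivors; ≥25% ILS counted as active, ≥15% reduction in ILS or body weight over controls rated toxic.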
# L1210 [3] = experiment: Percent survivors when compound administered at 12.5 mg/kg against L1210 leukemia cells in BDF1 mice; format: functional, organism-based; design: dose 12.5 mg/kg; conditions: Mus musculus
# How it was run: (§3)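 BDF1 mice inoculated with P388, L1210 or cisplatin-resistant L1210 leukemia. Compound given ip on days 1, 5 and 9 relative to tumor inoculation, and mice observed for 30 days. Median % increase in life span over controls and % survivors are reported at the optimal dose. Activity requires ILS ≥25%. Toxicity is rated when ILS or body weight is reduced by ≥15%.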
# P388 [4] = experiment: Percent survivors when compound administered at 25.5 mg/kg against P388 leukemia cells in BDF1 mice; format: functional, organism-based; design: dose 25.5 mg/kg; conditions: Mus musculus; how it was run: as §3
# Colon 26 [5] = experiment: Percent survivors when compound administered at 6.2 mg/kg against Colon 26 cells in balb/C mice; format: functional, organism-based; design: dose 6.2 mg/kg; conditions: Mus musculus
# How it was run: (§4)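 Colon 26 tumor in Balb/C mice. Dosing ip on days 1, 5 and 9 after tumor inoculation, with a 30-day observation period. Readouts are median % increase in life span over control mice and % survivors, given at the optimal dose. Activity threshold is ILS ≥25%. A ≥15% drop in ILS or body weight is rated toxic.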
# [6] = Water solubility was determined; format: ADME; conditions: buffer
# P388 [7] = experiment: Percent survivors when compound administered at 100 mg/kg against P388 leukemia cells in BDF1 mice; format: functional, organism-based; design: dose 100 mg/kg; conditions: Mus musculus; how it was run: as §3
# L1210 [8] = experiment: Percent increase in life span when compound administered at 12.5 mg/kg against L1210 leukemia cells in BDF1 mice; format: functional, organism-based; design: dose 12.5 mg/kg; conditions: Mus musculus; how it was run: as §2
# L1210 [9] = experiment: Percent increase in life span when compound administered at 50 mg/kg against L1210 cisplatin resistant leukemia cells in BDF1 mice; IA=inactive; format: functional, organism-based; design: dose 50 mg/kg; conditions: Mus musculus; how it was run: as §2
# Mus musculus = experiment: Tumor weight inhibition against human mammary MX-1 in Athymic mice after 50 mg/kg optimal dose; format: functional, organism-based; design: dose 50 mg/kg; conditions: at 50 mg/kg
# Colon 26 [10] = experiment: Percent survivors when compound administered at 50 mg/kg againstColon 26 cells in balb/C mice; format: functional, organism-based; design: dose 50 mg/kg; conditions: Mus musculus; how it was run: as §4
# Colon 26 [11] = experiment: Percent in life span when compound administered at 50 mg/kg againstColon 26 cells in balb/C mice; format: functional, organism-based; design: dose 50 mg/kg; conditions: Mus musculus; how it was run: as §4
# P388 [12] = experiment: Percent increase in life span when compound administered at 100 mg/kg against P388 leukemia cells in BDF1 mice; format: functional, organism-based; design: dose 100 mg/kg; conditions: Mus musculus; how it was run: as §2
# L1210 [13] = experiment: Percent survivors when compound administered at 50 mg/kg against L1210 cisplatin resistant leukemia cells in BDF1 mice; IA=inactive; format: functional, organism-based; design: dose 50 mg/kg; conditions: Mus musculus; how it was run: as §3
# L1210 [14] = experiment: Percent survivors when compound administered at 50 mg/kg against L1210 leukemia cells in BDF1 mice; format: functional, organism-based; design: dose 50 mg/kg; conditions: Mus musculus; how it was run: as §3
# L1210 [15] = experiment: Percent increase in life span when compound administered at 50 mg/kg against L1210 leukemia cells in BDF1 mice; format: functional, organism-based; design: dose 50 mg/kg; conditions: Mus musculus; how it was run: as §2
# L1210 [16] = experiment: Percent survivors when compound administered at 50 mg/kg against L1210 cisplatin resistant leukemia cells in BDF1 mice; format: functional, organism-based; design: dose 50 mg/kg; conditions: Mus musculus; how it was run: as §3
# B16 [17] = experiment: Percent increase in life span when compound administered at 25 mg/kg against B-16 melanoma cells in […] mice; format: functional, organism-based; design: dose 25 mg/kg; conditions: Mus musculus
# How it was run: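 B-16 melanoma in […] mice; compounds given ip daily on days 1–9 relative to tumor inoculation, animals followed 60 days. Read-out median % increase in life span over controls at optimal dose with % survivors; activity threshold ILS ≥25%; ≥15% reduction in ILS or body weight versus controls rated toxic.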
# Colon 26 [18] = experiment: Percent survivors when compound administered at 100 mg/kg againstColon 26 cells in balb/C mice; format: functional, organism-based; design: dose 100 mg/kg; conditions: Mus musculus; how it was run: as §4
# B16 [19] = experiment: Percent survivors when compound administered at 12.5 mg/kg against B-16 melanoma cells in […] mice; format: functional; conditions: Mus musculus
# How it was run: (§5)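 Median % increase in life span versus controls and % survivors are recorded at the optimal dose. ILS ≥25% counts as active, and a ≥15% reduction in ILS or body weight counts as toxic.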
# L1210 [20] = experiment: Percent increase in life span when compound administered at 50 mg/kg against L1210 cisplatin resistant leukemia cells in BDF1 mice; format: functional, organism-based; design: dose 50 mg/kg; conditions: Mus musculus; how it was run: as §2
# B16 [21] = experiment: Percent increase in life span when compound administered at 12.5 mg/kg against B-16 melanoma cells in […] mice; format: functional; conditions: Mus musculus; how it was run: as §5
# B16 [22] = experiment: Percent survivors when compound administered at 25 mg/kg against B-16 melanoma cells in […] mice; format: functional, organism-based; design: dose 25 mg/kg; conditions: Mus musculus; how it was run: as §5
# Colon 26 [23] = experiment: Percent in life span when compound administered at 100 mg/kg againstColon 26 cells in balb/C mice; format: functional, organism-based; design: dose 100 mg/kg; conditions: Mus musculus; how it was run: as §1
substance,measurement,setting,value
"Platinum:8,8-Dichloro-1,3-dioxa-7,9-diaza-spiro[4.5]decane",Increase,Colon 26 [1],50%
same,Increase,P388 [2],160%
same,Survivors,L1210 [3],0%
same,Survivors,P388 [4],0%
same,Survivors,Colon 26 [5],0%
"Platinum:2,4,10,15-Tetraoxa-8,16-diaza-dispiro[5.2.6.2]heptadecane-11,14-dione",Water solubility,[6],10000 µg/mL
"Platinum:Formic acid 9-formyloxy-3-methyl-2,4-dioxa-8,10-diaza-spiro[5.5]undec-9-yl ester",Water solubility,[6],100000 µg/mL
"Platinum:3,3-Dichloro-8,15-dioxa-2,4-diaza-dispiro[5.2.5.2]hexadecane",Water solubility,[6],200 µg/mL
CARBOPLATIN,Survivors,P388 [7],6%
same,Increase,L1210 [8],35%
same,Increase,L1210 [9],inactive
same,inhibition,Mus musculus,90%
same,Survivors,Colon 26 [10],17%
same,Increase,Colon 26 [11],85%
same,Increase,P388 [12],144%
same,Survivors,L1210 [13],inactive
"Platinum:Formic acid 9-formyloxy-2,4-dioxa-8,10-diaza-spiro[5.5]undec-9-yl ester",Survivors,L1210 [14],50%
same,Increase,L1210 [15],172%
same,Survivors,L1210 [16],33%
same,Increase,B16 [17],64% and 84%
same,Survivors,Colon 26 [18],3%
same,Survivors,B16 [19],3%
same,Increase,L1210 [20],168%
same,Survivors,Colon 26 [10],0%
same,Increase,B16 [21],61%
same,Survivors,B16 [22],0%
same,Increase,Colon 26 [23],127%

# Source: ChEMBL document CHEMBL1124697, “A new family of water-soluble, third generation antitumor platinum complexes” (J Med Chem, 1989)
